UBC13 polyUb: blocks human UBC13 polyubiquitin chain formation. 330,000 tested, 0.47% active. inhibition, % at 20 µM. TR-FRET. P61088; in the data active means inhibition above about 45%, passing the limit was not always enough
MEKK3 PB1 HTS: MEKK3-MEK5 PB1 interaction, increase or decrease; Q99759; bead-based flow cytometry, Alexa488-MEK5 binding to MEKK3; actives lie on both sides; 0 = blocked by unlabeled MEK5, 100 = vehicle; binding response (% of control), % at 10 µM; 290,000 tested, 1.4% active;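 active means binding response more than 3 SD above or below the average of its plate-row segment, actives on both sides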;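 further: Alexa488 bead fluorescence after subtracting the streptavidin-only scavenger bead signal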
Target sequence (Q99759 whole entry, looked up): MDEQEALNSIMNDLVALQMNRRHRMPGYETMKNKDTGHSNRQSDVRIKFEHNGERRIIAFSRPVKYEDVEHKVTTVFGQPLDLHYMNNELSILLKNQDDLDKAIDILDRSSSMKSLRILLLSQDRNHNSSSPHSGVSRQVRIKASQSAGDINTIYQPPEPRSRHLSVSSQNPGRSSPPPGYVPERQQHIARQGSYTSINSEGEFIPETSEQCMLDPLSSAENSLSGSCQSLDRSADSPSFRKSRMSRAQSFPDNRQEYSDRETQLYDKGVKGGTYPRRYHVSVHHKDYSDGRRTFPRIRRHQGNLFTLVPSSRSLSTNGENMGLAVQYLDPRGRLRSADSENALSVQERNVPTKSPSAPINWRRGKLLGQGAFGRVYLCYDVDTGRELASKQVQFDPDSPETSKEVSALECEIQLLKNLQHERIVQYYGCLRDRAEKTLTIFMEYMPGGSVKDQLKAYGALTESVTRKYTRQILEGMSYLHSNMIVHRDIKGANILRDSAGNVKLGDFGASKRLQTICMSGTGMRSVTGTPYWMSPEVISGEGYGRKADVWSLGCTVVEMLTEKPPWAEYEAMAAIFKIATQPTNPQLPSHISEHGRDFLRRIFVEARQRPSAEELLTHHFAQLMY
MEKK2wt PB1 HTS: raises or lowers MEK5 binding to wildtype human MEKK2 PB1 domain; Q9Y2U5; bead flow cytometry, Alexa488-MEK5 binding to MEKK2 WT; actives lie on both sides; binding response (% of control), % at 10 µM; 290,000 tested, 1.1% active; AID 1531; in the data active means binding response below about 67% or above about 130%
MEKK2 mut-MEK5: signal of MEK5 binding to mutant human MEKK2 PB1 domain | percent response, % at 10 µM | 290,000 tested, 0.35% active | bead flow cytometry, Alexa488-MEK5 binding to MEKK2 mutant; in the data active means percent response above about 24%, passing the limit was not always enough
PREPL inh: inhibitors of human prolyl oligopeptidase-like enzyme PREPL | 320,000 tested, 0.68% active | AID 2751 | recombinant PREPL, fluorescence polarization activity-based probe | inhibition, % at 5.96 µM; in the data active means inhibition above about 43%
Apaf-1 inh: human Apaf-1 inhibition. O14727. reconstituted apoptosome caspase-3 activity, DEVD-Rh110 fluorescence. inhibition, % at 20 µM. 330,000 tested, 0.71% active. AID 489030; active means inhibition of at least 40% at 20 µM
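System: Apoptosome proteins | Medium: Hepes pH 7.5 with detergent and BSA | Also added: Cytochrome c trigger plus (Z-DEVD)2-Rh110 caspase-3 substrate | Incubation: 30 min compound preincubation, 50 min activation, room temperature | Detection: Rhodamine 110 fluorescence at Ex 480/Em 540 nm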
MEKK2wt confirm: raises or lowers MEK5 binding to wildtype human MEKK2, retest; bead flow cytometry, Alexa488-MEK5 binding to MEKK2 WT; actives lie on both sides; AID 1892; shares compounds with MEKK3 PB1 HTS; 5,900 tested, 2.4% active; binding response (% of control), % at 10 µM; in the data active means binding response below about 16% or above about 210%; inactive means in between
MEKK2mut-MEK5: signal of MEK5 binding to mutant human MEKK2, retest. shares compounds with MEKK3 PB1 HTS. bead flow cytometry, Alexa488-MEK5 binding to MEKK2 mutant. percent response, % at 10 µM. 5,900 tested, 2% active. AID 1893; in the data active means percent response mostly above about 71%, no sharp cut-off; inactive means mostly below about 38%;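 further: higher means compound restores mutant binding toward wildtype level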
MEKK3 confirm: MEKK3-MEK5 PB1 inhibition, single concentration confirmation; shares compounds with MEKK3 PB1 HTS; bead flow cytometry, Alexa488-MEK5 binding to MEKK3; active compounds read low; binding response (% of control), % at 10 µM; 5,900 tested, 1.8% active;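 active means binding response below 72% of control, or above a set upper limit, though filed actives all read lower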;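 further: lower values mean stronger disruption of MEK5 binding to MEKK3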
Hits are given with their value; – = inactive; · = not tested or not shown; [ ] = dose if it differs, or a comment. Only some compounds are listed: those with a hit (about 3.1% of all), similar ones and a draw of the others.

SMILES	UBC13 polyUb	MEKK3 PB1 HTS	MEKK2wt PB1 HTS	MEKK2 mut-MEK5	PREPL inh	Apaf-1 inh	MEKK2wt confirm	MEKK2mut-MEK5	MEKK3 confirm
CC1CC1C(=O)OCC(=O)Nc1cc(S(=O)(=O)N2CCCCC2)ccc1Cl (centres undefined)	–	·	·	·	–	–	·	·	·
CCn1ncc(CN2CCCC(C(=O)Nc3cccc(-c4cc5ccccc5[nH]4)c3)C2)c1C (centres undefined)	–	–	161	24	–	–	–	–	–
CC1CCN(c2ccc(/C=N/n3nnnc3N)cc2[N+](=O)[O-])CC1	–	–	–	–	–	–	·	·	·
Cc1ccc(S(=O)(=O)N2C[C@@H]3CCCC[C@@H]3[C@@H](C)[C@H]2c2cn(Cc3ccccc3)c3ncccc23)cc1	·	·	·	·	·	–	·	·	·
CCC(C)c1ccc(NC(=O)COc2c(F)c(F)c(C(F)(F)F)c(F)c2F)cc1 (centres undefined)	–	–	–	–	–	–	·	·	·
CC(C)c1ccc(NC(=O)COc2nnc(-c3cccs3)c(-c3cccs3)n2)cc1	–	143.0	–	–	–	–	–	–	–
CCN(CC)CCCNC(=O)c1[nH]c2ccccc2c1Sc1ccc(Cl)cc1	–	–	163	38	–	–	–	–	–
COc1ccc(N(C(=O)CNC(=O)c2cccs2)C(C(=O)NCC2CCCO2)c2ccccc2)cc1OC (centres undefined)	–	–	–	–	–	–	·	·	·
Cn1c(C(=O)N2CCN(C(=O)c3ccco3)CC2)cc2c(=O)n3ccccc3nc21	–	138	–	–	–	–	–	–	–
COc1ccc(C2CCCN2C(=S)Nc2ccccc2C)cc1OC (centres undefined)	–	–	–	–	–	–	·	·	·
CCn1c(O)c(/C=C/C=C/C=Nc2ccccc2)sc1=S	–	–	59.0[inhibitor]	–	–	–	–	–	–
CCn1c(Cc2ccccc2)nnc1SCC(=O)Nc1ccc(OC)cc1	–	44[inhibitor]	–	–	–	–	–	–	–
CCOC(=O)c1cc(C#N)c(N2CCN(c3ccc(OC)cc3)CC2)[nH]c1=O	–	–	–	–	–	–	·	·	·
O=C(Nc1nnc(-c2ccco2)o1)c1ccc(N2C(=O)CCC2=O)cc1	–	70.0[inhibitor]	–	–	–	–	–	–	–
CCc1ccccc1NC(=O)CSc1nc2n[nH]c(C)c2c(=N)n1-c1cccc(OC)c1	–	–	140	–	–	–	–	–	–
CCOC(=O)Cc1csc(NC(=O)Cc2ccc([N+](=O)[O-])cc2)n1	–	132.0	–	–	–	–	–	–	–
CC(Sc1ccccc1)C(=O)NCCc1ccccc1 (centres undefined)	–	–	–	–	–	–	·	·	·
CC(C)CCNC(=O)CN(C(=O)CCC(=O)Nc1nccs1)c1ccc2c(c1)OCCO2	–	–	–	–	–	–	·	·	·
CCOc1ccc(NC(=O)CSc2nnc(C3CC3)n2C)cc1	–	–	–	–	–	–	·	·	·
CCN(CC)c1nc(N)c(C#N)c(CC#N)c1C#N	–	–	–	–	–	–	·	·	·
Cc1ccc([N+](=O)[O-])c(OCCN2CCCCCC2)c1	–	–	–	–	–	–	·	·	·
COc1ccccc1/C=N\NC(=O)c1ccc(COc2ccc(C)c(C)c2)o1	–	·	·	·	–	–	·	·	·
O=S(=O)(NCc1cccnc1)c1ccc2ccccc2c1	–	–	–	–	–	–	·	·	·
OC(COCC1COc2ccccc2O1)CN1CCc2ccccc2C1 (centres undefined)	–	–	–	–	–	–	·	·	·
COc1ccc(N(C(=O)CNC(=O)c2cccs2)C(C(=O)NCC2CCCO2)c2ccccc2)cc1 (centres undefined)	–	5.0[inhibitor]	6.0[inhibitor]	–	–	–	–	–	–

High-throughput results (PubChem BioAssay)
